Changes are numbered by the printed parent chain. Values after ≈ are worked out from the molar mass of the structure shown. Active and inactive are the calls of the source. The rule behind the calls is not given here.

For assay [1], the system named is Mycobacterium tuberculosis. Description: Antitubercular activity against Mycobacterium tuberculosis H37Rv harboring dprE1-dprE2 mutant after 10 days in absence of anhydrotetracycline. It is filed as functional, organism-based. Summed up: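 DprE12–TetON1 strain (H37Rv with integrated attL5 plasmid constitutively expressing dprE1, dprE2, aftA, embC) washed and diluted to OD580nm 0.01 in drug-free 7H9-based medium. Half received anhydrotetracycline 500 ng/mL. Tested against 14-point 2-fold dilutions, 1% DMSO final, at 37 °C, 5% CO2. OD580nm read at day 10. BTZ043 and TCA1 served as positive controls.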

Assay [2] relates to T1, Decaprenylphosphoryl-beta-D-ribose oxidase (Mycobacterium tuberculosis (strain ATCC 25618 / H37Rv)), P9WJF1 [Y314H].
T1 sequence (whole entry): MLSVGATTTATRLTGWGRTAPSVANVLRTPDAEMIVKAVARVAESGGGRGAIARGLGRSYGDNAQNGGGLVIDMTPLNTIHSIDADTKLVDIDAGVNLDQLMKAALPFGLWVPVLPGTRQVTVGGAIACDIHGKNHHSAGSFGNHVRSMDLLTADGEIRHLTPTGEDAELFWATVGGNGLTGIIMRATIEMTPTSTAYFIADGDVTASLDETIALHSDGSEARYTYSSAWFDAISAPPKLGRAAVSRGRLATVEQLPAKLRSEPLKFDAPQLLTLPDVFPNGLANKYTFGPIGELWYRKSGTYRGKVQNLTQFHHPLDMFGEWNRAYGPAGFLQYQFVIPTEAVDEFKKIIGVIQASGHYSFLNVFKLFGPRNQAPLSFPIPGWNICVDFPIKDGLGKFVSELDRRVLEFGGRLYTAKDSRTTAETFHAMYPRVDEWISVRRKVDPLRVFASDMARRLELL
Description: Inhibition of DprE1 Y314H mutant in Mycobacterium tuberculosis H37Rv assessed as bacterial growth inhibition after 4 weeks. The method, boiled down:
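Resistant mutants were selected by plating 10^7–10^9 H37Rv cells on 7H11/OADC containing 2×, 5× or 10× MIC, with drug-free plates for counts, at 37 °C for 4 weeks. Colonies from 10× MIC were regrown in 7H9/ADC and MIC-tested. Genomes were sequenced after CTAB DNA isolation.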

Assay [3] relates to Mycobacterium tuberculosis H37Rv. Description: Ratio of MIC for inhibition of DprE1 Y314H mutant-mediated growth of Mycobacterium tuberculosis H37Rv to MIC for inhibition of DprE1-mediated growth of Mycobacterium tuberculosis H37Rv. Summed up: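 Resistant mutants were selected by plating 10^7, 10^8 and 10^9 H37Rv cells on 7H11/OADC agar containing 2×, 5× and 10× MIC of the hit compound, then incubating at 37 °C for 4 weeks. Colonies from 10× MIC plates were grown in 7H9/ADC and MIC-tested against the parental strain. Whole-genome sequencing found the DprE1 Y314H mutation.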

Assay [4] has as its system T2, Decaprenylphosphoryl-beta-D-ribose oxidase (Mycobacterium tuberculosis (strain ATCC 25618 / H37Rv)), P9WJF1 [P116S].
T2 sequence (whole entry): T1 sequence (whole entry) with P116S, H314Y
Description: Inhibition of DprE1 P116S mutant in Mycobacterium tuberculosis H37Rv assessed as bacterial growth inhibition after 4 weeks.

Assay [5] has as its system T3, Decaprenylphosphoryl-beta-D-ribose oxidase (Mycobacterium tuberculosis (strain ATCC 25618 / H37Rv)), P9WJF1 [N364S].
T3 sequence (whole entry): T1 sequence (whole entry) with H314Y, N364S
Description: Inhibition of DprE1 N364S mutant in Mycobacterium tuberculosis H37Rv assessed as bacterial growth inhibition after 4 weeks.

In assay [6] the test system is T4, Decaprenylphosphoryl-beta-D-ribose oxidase (Mycobacterium tuberculosis (strain ATCC 25618 / H37Rv)), P9WJF1 [Y314C].
T4 sequence (whole entry): T1 sequence (whole entry) with H314C
Description: Inhibition of DprE1 Y314C mutant in Mycobacterium tuberculosis H37Rv assessed as bacterial growth inhibition after 4 weeks.

For the compound `C[C@H]1COC2(CCN(c3nc(=O)c4cc(C(F)(F)F)cc([N+](=O)[O-])c4s3)CC2)O1`, in assay [1], the outcome was Active.
Regarding `CCOC(=O)NC(=O)c1ccsc1NC(=O)c1nc2ccccc2s1`, the outcome in assay [1] was Active.
Turning to `CC(NC(=O)c1nc(Cc2ccccc2C(F)(F)F)n(C)c(=O)c1O)c1ccccc1` (centres undefined), in assay [1], the result was inactive.
`Cn1c(Cc2ccccc2C(F)(F)F)nc(C(=O)NCc2ccccc2)c(O)c1=O`: the MIC in assay [2] is above 50 µM; in assay [4] it was 18.8 µM (≈ 7.85 µg/mL); in assay [5], 2.34 µM (≈ 0.977 µg/mL); in assay [6], 25 µM (≈ 10.4 µg/mL). Also, the Ratio in assay [3] is above 16.
As to `CC[C@@H](CO)NCCN[C@@H](CC)CO`, in assay [1], the result was Active.
